How the values were obtained:
[1] = (§1) In vivo inverse agonist activity at RORgamma in MOG(35-55) peptide/PTX-induced mechanistic C57BL/6 mouse model assessed as anti-CD3 induced TNFalpha level in serum at 10 mg/kg, po dosed for 5 days during MOG/PTX priming and followed by 45 mins prior to anti-CD3 challenge and measured after 2 hrs relative to control; type: functional; conditions: time 5 day
In short: (§2)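 Mice immunized with mouse MOG35-55 peptide plus pertussis toxin. After 5 days, compound given orally as a suspension in methylcellulose 400cp + 1% poloxamer, 45 min before an anti-CD3 challenge. Circulating cytokines measured 2 h later. Comparison vs vehicle by Dunnett post test.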

[2] = as §1, with “IL-17A” for “TNFalpha”; type: functional; conditions: time 5 day; in short: as §2
[3] = Cmax in mouse at 10 mg/kg, po; type: ADME, organism-based; set-up: route oral, dose 10 mg/kg; conditions: in vivo
In short: (§3)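 Mice dosed orally at 10, 30 or 100 mg/kg as a suspension in 1% methylcellulose 400cp + 0.1% Poloxamer (188). Tmax, Cmax, AUClast and oral t1/2 were taken from plasma concentration–time profiles. Ratios are the value at each dose over the value at 10 mg/kg.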

[4] = Tmax in mouse at 100 mg/kg, po; type: ADME, organism-based; conditions: in vivo
In short: (§4)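 Mice dosed orally with an ascending-dose series at 10, 30 and 100 mg/kg. Compound given as a suspension in 1% methylcellulose 400cp + 0.1% poloxamer. Plasma Tmax taken from the concentration profiles. The Cmax ratio is expressed relative to the 10 mg/kg dose.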

[5] = as §1, with “IL-10” for “TNFalpha”, “(reference value: -11%)” for “relative to control”; type: functional; conditions: time 5 day; in short: as §2
[6] = Half life in mouse at 100 mg/kg, po; type: ADME, organism-based; conditions: in vivo
In short: (§5)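 Oral ascending-dose PK in mice at 100 mg/kg (ratios against 10 mg/kg), given as a suspension in 1% methylcellulose 400cp + 0.1% Poloxamer. Cmax, AUClast and t1/2 come from plasma profiles.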

[7] = as §1, with “IL-6” for “TNFalpha”, “100” for “10”; type: functional; conditions: time 5 day; in short: as §2
[8] = Unbound plasma clearance in mouse at 10 mg/kg, po or 1 mg/kg, iv; type: ADME, organism-based; conditions: in vivo
In short: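 Mouse PK using two routes: iv at 1 mg/kg and po at 10 mg/kg. The po dose was a suspension in 1% methylcellulose 400cp + 0.1% Poloxamer 188. Unbound plasma clearance derived from the plasma profiles.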

[9] = Ratio of Cmax in mouse at 30 mg/kg, po to Cmax in mouse at 10 mg/kg, po; type: ADME, organism-based; conditions: in vivo; in short: as §4
[10] = as §1, with “IL-2” for “TNFalpha”, “30” for “10”; type: functional; conditions: time 5 day; in short: as §2
[11] = as §1, with “IL-17F” for “TNFalpha”, “100” for “10”; type: functional; conditions: time 5 day; in short: as §2
[12] = molecular target: CYP2C9 (Homo sapiens, UniProt P11712); assay: Inhibition of CYP2C9 (unknown origin) at 1 uM relative to control; type: ADME
[13] = Ratio of AUClast in mouse at 30 mg/kg, po to AUClast in mouse at 10 mg/kg, po; type: ADME, organism-based; conditions: in vivo; in short: as §3
[14] = AUClast in mouse at 30 mg/kg, po; type: ADME, organism-based; set-up: time 0 - last, route oral, dose 30 mg/kg; conditions: in vivo; in short: as §3
[15] = Oral bioavailability in mouse at 10 mg/kg; type: ADME, organism-based; conditions: in vivo
In short: (§6)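 Mouse PK with iv 1 mg/kg and po 10 mg/kg, oral dose as a suspension in 1% methylcellulose 400cp + 0.1% Poloxamer 188. Plasma clearance (total and unbound), iv t1/2 and oral bioavailability F were derived from the iv and po profiles.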

[16] = Plasma clearance in mouse at 10 mg/kg, po or 1 mg/kg, iv; type: ADME, organism-based; in short: as §6
[17] = Cmax in mouse at 100 mg/kg, po; type: ADME, organism-based; set-up: route oral, dose 100 mg/kg; conditions: in vivo; in short: as §5
[18] = molecular target: T1, Nuclear receptor ROR-gamma (Homo sapiens, UniProt P51449); assay: Inverse agonist activity at pSG5GAL4-DBD/LBD fused human RORgamma receptor expressed in COS7 cells co-expressing 5 copies of GAL4 response element after 18 hrs by luciferase reporter gene based assay; type: cell-based
T1 sequence (P51449 whole entry): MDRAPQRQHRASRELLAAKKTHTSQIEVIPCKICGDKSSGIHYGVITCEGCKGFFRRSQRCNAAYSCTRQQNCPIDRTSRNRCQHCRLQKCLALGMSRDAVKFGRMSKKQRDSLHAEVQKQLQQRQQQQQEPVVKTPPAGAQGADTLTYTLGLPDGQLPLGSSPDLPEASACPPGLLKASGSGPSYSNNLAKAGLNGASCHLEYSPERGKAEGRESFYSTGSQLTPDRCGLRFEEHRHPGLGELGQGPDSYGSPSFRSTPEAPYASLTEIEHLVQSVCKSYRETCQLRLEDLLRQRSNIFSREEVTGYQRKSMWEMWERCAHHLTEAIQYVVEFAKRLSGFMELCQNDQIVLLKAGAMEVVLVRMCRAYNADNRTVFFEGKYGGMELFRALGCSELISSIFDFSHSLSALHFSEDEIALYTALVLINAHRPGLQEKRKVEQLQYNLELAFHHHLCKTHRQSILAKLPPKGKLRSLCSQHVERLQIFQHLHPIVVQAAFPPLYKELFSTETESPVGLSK

[19] = molecular target: Cytochrome P450 3A4 (Homo sapiens, UniProt P08684); assay: Drug metabolism assessed as CYP3A4 (unknown origin) mediated metabolite formation; type: ADME
[20] = Half life in mouse at 10 mg/kg, po; type: ADME, organism-based; conditions: in vivo; in short: as §3
[21] = as §1, with “IL-10” for “TNFalpha”, “30” for “10”, “(reference value: -11%)” for “relative to control”; type: functional; conditions: time 5 day; in short: as §2
[22] = Ratio of Cmax in mouse at 100 mg/kg, po to Cmax in mouse at 10 mg/kg, po; type: ADME, organism-based; conditions: in vivo; in short: as §5
[23] = Half life in mouse at 30 mg/kg, po; type: ADME, organism-based; conditions: in vivo; in short: as §3
[24] = Stability in mouse microsomes assessed as unbound intrinsic clearance; type: ADME, Microsome
In short: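 Unbound intrinsic clearance measured in human and mouse liver microsomes, expressed in L/h/kg. Values are geometric means of at least two separate runs.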

[25] = molecular target: T1, Nuclear receptor ROR-gamma; assay: Inverse agonist activity at RORgamma in human CD4+ T cells assessed as inhibition of IL17A secretion after 72 hrs by ELISA; type: cell-based, CD4+ve Th
[26] = as §1, with “IFNgamma” for “TNFalpha”, “100” for “10”; type: functional; conditions: time 5 day; in short: as §2
[27] = as §1, with “IL-2” for “TNFalpha”, “100” for “10”; type: functional; conditions: time 5 day; in short: as §2

Cytochrome P450 3A4, sequence (P08684 whole entry): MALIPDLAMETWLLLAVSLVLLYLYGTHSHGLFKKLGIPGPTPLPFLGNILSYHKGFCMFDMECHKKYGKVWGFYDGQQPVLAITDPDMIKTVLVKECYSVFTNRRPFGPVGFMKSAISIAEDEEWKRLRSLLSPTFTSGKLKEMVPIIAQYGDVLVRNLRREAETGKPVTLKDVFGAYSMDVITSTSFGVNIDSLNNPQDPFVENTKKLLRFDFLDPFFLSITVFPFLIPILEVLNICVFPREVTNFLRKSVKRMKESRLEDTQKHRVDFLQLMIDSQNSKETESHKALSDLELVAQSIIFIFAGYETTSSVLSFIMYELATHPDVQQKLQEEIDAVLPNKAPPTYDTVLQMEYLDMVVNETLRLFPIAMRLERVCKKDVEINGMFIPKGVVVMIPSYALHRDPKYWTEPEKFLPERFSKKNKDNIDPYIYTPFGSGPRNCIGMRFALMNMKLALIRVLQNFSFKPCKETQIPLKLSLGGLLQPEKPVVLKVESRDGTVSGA
CYP2C9, sequence (P11712 whole entry): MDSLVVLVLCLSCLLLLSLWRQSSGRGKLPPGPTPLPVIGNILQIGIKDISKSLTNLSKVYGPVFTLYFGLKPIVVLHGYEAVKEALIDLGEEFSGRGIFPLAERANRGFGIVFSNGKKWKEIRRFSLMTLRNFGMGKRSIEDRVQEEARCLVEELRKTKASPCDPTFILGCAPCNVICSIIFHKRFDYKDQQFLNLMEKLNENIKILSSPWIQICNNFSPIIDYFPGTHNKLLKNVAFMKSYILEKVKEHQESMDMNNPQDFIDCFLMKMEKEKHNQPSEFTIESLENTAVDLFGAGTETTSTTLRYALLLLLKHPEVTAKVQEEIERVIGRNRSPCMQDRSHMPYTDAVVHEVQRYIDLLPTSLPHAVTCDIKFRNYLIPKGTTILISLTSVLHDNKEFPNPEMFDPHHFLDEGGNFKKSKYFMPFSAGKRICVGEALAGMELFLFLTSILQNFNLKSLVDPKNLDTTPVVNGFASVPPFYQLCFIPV

Cmax [3]: 3320 ng/mL
Tmax [4]: 3 h
half-life [6]: 2.2 h
CL free [8]: 1620 mL/min/kg
Ratio [9]: 3.5
inhibition at 1 µM [12]: 100%
Ratio [13]: 8.8
AUC(0-t) [14]: 34200 ng·h/mL
bioavailability [15]: 64%
clearance [16]: 27.5 mL/min/kg
Cmax [17]: 27500 ng/mL
EC50 [18]: 220 nM
Fm [19]: 87%
half-life [20]: < 1 h
Ratio [22]: 8.3
half-life [23]: 1 h
CL free [24]: 100 mL/min/kg
EC50 [25]: 150 nM
SMILES: CNC(=O)[C@@H]1CCCN1S(=O)(=O)c1ccc(Cl)c(COc2cccc3c(-c4cncn4C)cc(C(C)C)nc23)c1Cl
Activity [1]: -22%
Activity [2]: -23%
Activity [5]: -3%
Activity [7]: -21%
Activity [10]: -30%
Activity [11]: -60%
Activity [21]: 66%
Activity [26]: -81%
Activity [27]: -46%
